Test results as given in ChEMBL document CHEMBL3297719, “Hybrid dopamine uptake blocker-serotonin releaser ligands: a new twist on transporter-focused therapeutics” (ACS Med Chem Lett, 2014).
Calls of active or inactive are those of the source. The calls are words filed in the database; no cut-off is given here.

Columns and labels:
[1] = target: Transporter (Rattus norvegicus) (UniProt Q63380); test: Inhibition of NET-mediated norepinephrine uptake in rat synaptosomes; format: subcellular; conditions: Brain
Method in brief: (§1)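 Synaptosomes prepared from rat brain homogenate. Each compound was run in both the release assay and the uptake-inhibition assay to classify it as a releasing substrate or an uptake inhibitor. Dose-response curves were then completed only for the assigned activity. Values are means ± SD from N = 3 experiments, each performed in triplicate.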

[2] = target: T1, 5-hydroxytryptamine receptor 1A (Homo sapiens) (UniProt P08908); test: Agonist activity at human 5HT1A expressed in CHO cells coexpressing Galpha16 at 10 uM by calcium mobilization assay; format: functional, cell-based
T1 sequence (whole entry): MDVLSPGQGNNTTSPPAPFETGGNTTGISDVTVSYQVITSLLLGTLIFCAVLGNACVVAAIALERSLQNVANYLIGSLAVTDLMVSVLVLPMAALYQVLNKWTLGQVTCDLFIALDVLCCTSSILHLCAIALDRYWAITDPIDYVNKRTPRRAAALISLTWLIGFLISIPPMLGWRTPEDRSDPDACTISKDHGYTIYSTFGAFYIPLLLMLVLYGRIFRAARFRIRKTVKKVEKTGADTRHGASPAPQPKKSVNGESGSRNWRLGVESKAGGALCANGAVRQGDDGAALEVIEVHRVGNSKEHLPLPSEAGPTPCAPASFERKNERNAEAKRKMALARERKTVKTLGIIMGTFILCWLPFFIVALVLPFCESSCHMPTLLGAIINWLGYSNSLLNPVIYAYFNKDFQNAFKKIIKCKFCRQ

[3] = target: T2, Sodium-dependent serotonin transporter (Rattus norvegicus, UniProt P31652); test: Induction of SERT-mediated serotonin release in rat synaptosomes; format: subcellular, Brain; method in brief: as §1
[4] = target: 5-hydroxytryptamine receptor 2A (Homo sapiens) (UniProt P28223); test: Agonist activity at human 5HT2A expressed in HEK293 cells at 10 uM by calcium mobilization assay; format: functional, cell-based
[5] = target: Transporter (Rattus norvegicus) (UniProt Q63380); test: Induction of NET-mediated norepinephrine release in rat synaptosomes; format: subcellular; conditions: Brain; method in brief: as §1
[6] = target: T3, Sodium-dependent dopamine transporter (Rattus norvegicus, UniProt P23977); test: Inhibition of DAT-mediated dopamine uptake in rat synaptosomes; format: subcellular, Brain; method in brief: as §1
[7] = target: 5-hydroxytryptamine receptor 2B (Homo sapiens) (UniProt P41595); test: Agonist activity at human 5HT2B expressed in HEK293 cells at 10 uM by calcium mobilization assay; format: functional, cell-based
[8] = target: 5-hydroxytryptamine receptor 2B (Homo sapiens) (UniProt P41595); test: Agonist activity at human 5HT2C expressed in HEK293 cells at 10 uM by calcium mobilization assay; format: functional, cell-based
[9] = target: 5-hydroxytryptamine receptor 2A (Homo sapiens) (UniProt P28223); test: Agonist activity at human 5HT2A expressed in CHOK1 cells at 10 uM after 3 hrs by beta-arrestin recruitment assay; format: cell-based; conditions: CHO-K1
[10] = target: T3, Sodium-dependent dopamine transporter; test: Induction of DAT-mediated dopamine release in rat synaptosomes; format: subcellular, Brain; method in brief: as §1
[11] = target: T2, Sodium-dependent serotonin transporter; test: Inhibition of SERT-mediated serotonin uptake in rat synaptosomes; format: subcellular, Brain; method in brief: as §1
[12] = target: Sodium-dependent dopamine transporter (Homo sapiens, UniProt Q01959); test: Inhibition of DAT (unknown origin)-mediated dopamine reuptake
[13] = target: Sodium-dependent serotonin transporter (Homo sapiens, UniProt P31645); test: Induction of SERT (unknown origin)-mediated serotonin release
Chain of Sodium-dependent serotonin transporter (Homo sapiens, UniProt P31645) (P31645 whole entry): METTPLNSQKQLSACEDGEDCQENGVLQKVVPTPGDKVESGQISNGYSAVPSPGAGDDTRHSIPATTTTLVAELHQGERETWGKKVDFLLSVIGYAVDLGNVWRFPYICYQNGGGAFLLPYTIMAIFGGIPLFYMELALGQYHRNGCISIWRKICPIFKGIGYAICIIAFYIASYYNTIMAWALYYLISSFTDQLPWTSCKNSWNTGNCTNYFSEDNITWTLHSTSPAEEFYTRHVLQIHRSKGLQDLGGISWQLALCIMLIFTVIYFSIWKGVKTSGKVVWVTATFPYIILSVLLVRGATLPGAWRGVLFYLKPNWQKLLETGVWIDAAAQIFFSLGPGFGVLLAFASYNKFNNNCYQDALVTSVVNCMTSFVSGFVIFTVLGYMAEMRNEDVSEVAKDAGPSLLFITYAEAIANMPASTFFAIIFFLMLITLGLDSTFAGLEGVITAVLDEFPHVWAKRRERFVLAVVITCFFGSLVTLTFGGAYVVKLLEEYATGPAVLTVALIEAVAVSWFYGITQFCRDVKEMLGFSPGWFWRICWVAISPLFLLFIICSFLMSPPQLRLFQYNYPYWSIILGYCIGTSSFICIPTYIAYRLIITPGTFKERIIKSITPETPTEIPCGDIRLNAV

Chain of 5-hydroxytryptamine receptor 2A (Homo sapiens) (P28223 whole entry): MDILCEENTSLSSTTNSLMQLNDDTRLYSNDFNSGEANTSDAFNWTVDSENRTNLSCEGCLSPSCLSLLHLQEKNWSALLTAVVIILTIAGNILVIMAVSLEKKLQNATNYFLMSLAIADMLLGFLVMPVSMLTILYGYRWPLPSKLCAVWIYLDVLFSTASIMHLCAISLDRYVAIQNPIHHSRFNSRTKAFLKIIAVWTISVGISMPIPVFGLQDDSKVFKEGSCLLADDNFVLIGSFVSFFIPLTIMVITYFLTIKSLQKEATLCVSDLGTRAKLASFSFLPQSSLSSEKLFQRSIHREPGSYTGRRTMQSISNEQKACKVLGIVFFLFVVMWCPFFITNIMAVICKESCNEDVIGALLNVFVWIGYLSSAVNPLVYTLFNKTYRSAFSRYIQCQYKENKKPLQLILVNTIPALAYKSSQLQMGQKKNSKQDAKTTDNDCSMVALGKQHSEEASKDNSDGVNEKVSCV
T3 sequence (P23977 whole entry): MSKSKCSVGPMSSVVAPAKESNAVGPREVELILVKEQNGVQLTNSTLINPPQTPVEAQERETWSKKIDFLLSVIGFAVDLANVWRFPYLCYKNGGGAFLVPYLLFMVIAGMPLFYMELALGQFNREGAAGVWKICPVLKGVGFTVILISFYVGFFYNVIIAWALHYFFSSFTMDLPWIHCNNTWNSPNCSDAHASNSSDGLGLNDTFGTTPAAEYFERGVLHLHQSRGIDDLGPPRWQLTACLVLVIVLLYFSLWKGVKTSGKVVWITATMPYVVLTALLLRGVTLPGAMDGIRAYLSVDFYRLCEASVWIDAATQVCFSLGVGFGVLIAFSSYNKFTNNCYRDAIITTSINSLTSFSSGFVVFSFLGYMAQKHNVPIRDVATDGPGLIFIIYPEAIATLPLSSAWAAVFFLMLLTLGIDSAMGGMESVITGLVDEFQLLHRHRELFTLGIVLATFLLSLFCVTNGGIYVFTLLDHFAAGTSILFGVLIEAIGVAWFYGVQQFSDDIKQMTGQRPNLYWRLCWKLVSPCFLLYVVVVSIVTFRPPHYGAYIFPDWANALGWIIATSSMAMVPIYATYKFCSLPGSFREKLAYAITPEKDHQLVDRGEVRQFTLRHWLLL
Chain of Transporter (Rattus norvegicus) (Q63380 as listed by the source): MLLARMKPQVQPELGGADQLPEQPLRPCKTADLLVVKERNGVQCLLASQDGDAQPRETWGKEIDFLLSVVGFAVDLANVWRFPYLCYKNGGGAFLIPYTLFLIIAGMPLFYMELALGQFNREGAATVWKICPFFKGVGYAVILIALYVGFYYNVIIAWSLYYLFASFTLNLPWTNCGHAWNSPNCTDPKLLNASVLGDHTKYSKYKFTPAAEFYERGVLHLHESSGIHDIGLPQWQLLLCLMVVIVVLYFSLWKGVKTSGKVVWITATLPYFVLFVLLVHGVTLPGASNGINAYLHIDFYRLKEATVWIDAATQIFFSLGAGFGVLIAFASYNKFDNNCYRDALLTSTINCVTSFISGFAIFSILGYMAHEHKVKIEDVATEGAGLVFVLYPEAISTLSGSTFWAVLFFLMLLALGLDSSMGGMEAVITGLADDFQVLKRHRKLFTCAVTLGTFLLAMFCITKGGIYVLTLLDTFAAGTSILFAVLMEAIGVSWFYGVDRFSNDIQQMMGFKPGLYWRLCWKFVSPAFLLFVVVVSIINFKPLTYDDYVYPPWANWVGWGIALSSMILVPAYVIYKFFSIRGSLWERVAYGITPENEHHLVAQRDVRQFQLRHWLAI
Chain of 5-hydroxytryptamine receptor 2B (Homo sapiens) (P41595 whole entry): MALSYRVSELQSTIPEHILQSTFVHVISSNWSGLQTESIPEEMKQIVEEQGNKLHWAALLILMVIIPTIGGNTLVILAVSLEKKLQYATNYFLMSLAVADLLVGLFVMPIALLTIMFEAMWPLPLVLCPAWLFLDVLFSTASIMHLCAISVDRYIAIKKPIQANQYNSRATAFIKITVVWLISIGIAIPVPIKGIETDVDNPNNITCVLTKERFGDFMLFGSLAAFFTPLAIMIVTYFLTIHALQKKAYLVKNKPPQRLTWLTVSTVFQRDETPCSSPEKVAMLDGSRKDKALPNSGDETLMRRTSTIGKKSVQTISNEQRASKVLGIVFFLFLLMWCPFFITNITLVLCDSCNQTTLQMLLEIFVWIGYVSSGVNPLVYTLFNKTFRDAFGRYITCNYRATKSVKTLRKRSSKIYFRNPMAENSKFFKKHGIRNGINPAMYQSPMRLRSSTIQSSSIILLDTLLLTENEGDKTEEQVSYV
T2 sequence (P31652 whole entry): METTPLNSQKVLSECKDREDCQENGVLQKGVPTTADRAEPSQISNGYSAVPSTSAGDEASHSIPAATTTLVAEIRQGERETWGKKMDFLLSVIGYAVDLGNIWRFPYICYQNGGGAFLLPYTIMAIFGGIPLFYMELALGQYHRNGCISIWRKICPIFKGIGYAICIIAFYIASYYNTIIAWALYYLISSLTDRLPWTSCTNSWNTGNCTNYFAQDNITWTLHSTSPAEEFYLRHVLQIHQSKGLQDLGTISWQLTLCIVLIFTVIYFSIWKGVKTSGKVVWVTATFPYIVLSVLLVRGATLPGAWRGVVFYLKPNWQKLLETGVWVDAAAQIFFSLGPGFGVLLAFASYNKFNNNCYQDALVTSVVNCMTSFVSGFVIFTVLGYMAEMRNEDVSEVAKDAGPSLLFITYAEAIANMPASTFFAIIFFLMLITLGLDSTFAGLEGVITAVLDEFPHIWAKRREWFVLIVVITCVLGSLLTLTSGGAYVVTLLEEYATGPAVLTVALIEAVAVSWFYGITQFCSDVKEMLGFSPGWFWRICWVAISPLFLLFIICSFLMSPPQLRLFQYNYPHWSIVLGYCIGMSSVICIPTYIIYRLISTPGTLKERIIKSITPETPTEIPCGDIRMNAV
Chain of Sodium-dependent dopamine transporter (Homo sapiens, UniProt Q01959) (Q01959 whole entry): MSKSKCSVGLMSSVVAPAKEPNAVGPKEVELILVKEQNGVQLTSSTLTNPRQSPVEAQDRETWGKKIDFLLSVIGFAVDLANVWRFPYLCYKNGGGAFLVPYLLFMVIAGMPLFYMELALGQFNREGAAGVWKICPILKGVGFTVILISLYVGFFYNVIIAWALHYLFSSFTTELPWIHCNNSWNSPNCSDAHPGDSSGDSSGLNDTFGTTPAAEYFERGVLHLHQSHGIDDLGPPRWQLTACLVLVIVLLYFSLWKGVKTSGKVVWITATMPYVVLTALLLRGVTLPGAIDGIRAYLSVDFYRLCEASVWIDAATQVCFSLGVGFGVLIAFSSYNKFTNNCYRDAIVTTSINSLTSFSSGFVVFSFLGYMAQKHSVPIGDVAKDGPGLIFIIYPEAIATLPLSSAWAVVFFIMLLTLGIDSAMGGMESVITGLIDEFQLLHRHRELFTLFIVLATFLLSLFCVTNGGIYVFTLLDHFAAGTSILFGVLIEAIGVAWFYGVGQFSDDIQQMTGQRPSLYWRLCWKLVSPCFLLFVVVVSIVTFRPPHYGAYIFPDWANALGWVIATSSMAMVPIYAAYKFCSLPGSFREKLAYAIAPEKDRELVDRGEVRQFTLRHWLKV

Row | SMILES | inhibition [1] | Activity [2] | EC50 [3] [nM] | Activity [4] | Activity [5] | IC50 [6] [nM] | Activity [7] | Activity [8] | Activity [9] | EC50 [10] [nM] | IC50 [11] [nM] | Ki [12] [nM] | EC50 [13] [nM]
1 | Cc1cccc(C(=O)C(C)NC2CC2)c1 (stereo not drawn) | Active | inactive | 1070 | inactive | Active | 1100 | inactive | inactive | inactive |  |  |  | 
2 | CC(NC1CC1)C(=O)c1cccc(Cl)c1 (stereo not drawn) | Active | inactive | 1330 | inactive | Active | 533 | inactive | inactive | inactive |  |  |  | 
3 | CNC(C)C(=O)c1cccc(Cl)c1 (stereo not drawn) | Active | inactive | 410 | inactive | Active |  | inactive | inactive | inactive | 46.8 |  |  | 
4 | CC(NC1CC1)C(=O)c1cccc(Br)c1 (stereo not drawn) | Active | inactive | 621 | inactive | Active | 386 | inactive | inactive | inactive |  |  |  | 
5 | CCCC(N)Cc1ccccc1 (stereo not drawn) | Active | inactive |  | inactive | Active | 2600 | inactive | inactive | inactive |  | > 10000 |  | 
6 | C[C@H](NC1CC1)C(=O)c1cccc(Cl)c1 | Active | inactive | 562 | inactive | Active | 294 | inactive | inactive | inactive |  |  |  | 
7 | CCC(Cc1ccccc1)NC (stereo not drawn) | Active | inactive | 4700 | inactive | Active |  | inactive | inactive | inactive | 225 |  |  | 
8 | CC(NC1CC1)C(=O)c1ccc(Cl)c(Cl)c1 (stereo not drawn) | Active | inactive | 356 | inactive | Active | 425 | inactive | inactive | inactive |  |  |  | 
9 | COc1cccc(C(=O)C(C)NC2CC2)c1 (stereo not drawn) | Active | inactive | 1010 | inactive | Active | 2370 | inactive | inactive | inactive |  |  |  | 
10 | CC(NC1CC1)C(=O)c1ccc(Cl)cc1 (stereo not drawn) | Active | inactive | 1630 | inactive | Active | 2010 | inactive | inactive | inactive |  |  |  | 
11 | C[C@@H](NC1CC1)C(=O)c1cccc(Cl)c1 | Active | inactive | 733 | inactive | Active | 369 | inactive | inactive | inactive |  |  |  | 
12 | CCNC(C)C(=O)c1ccccc1 (stereo not drawn) |  |  |  |  |  |  |  |  |  |  |  | 1010 | 2120
13 | CC(N)Cc1cccc(Cl)c1 (stereo not drawn) | Active | inactive |  | inactive | Active |  | inactive | inactive | inactive |  |  |  | 
14 | CCCNC(C)C(=O)c1cccc(Cl)c1 (stereo not drawn) | Active | inactive |  | inactive | Active | 793 | inactive | inactive | inactive |  | > 10000 |  | 
15 | Cc1ccc(C(=O)C(C)NC2CC2)cc1Cl (stereo not drawn) | Active | inactive | 181 | inactive | Active | 592 | inactive | inactive | inactive |  |  |  | 
16 | Cc1ccc(C(=O)C(C)NC2CC2)cc1 (stereo not drawn) | Active | inactive | 667 | inactive | Active | 1100 | inactive | inactive | inactive |  |  |  | 
17 | CCC(NC)C(=O)c1ccccc1 (stereo not drawn) | Active | inactive |  | inactive | Active |  | inactive | inactive | inactive | 411 | > 10000 |  | 
18 | CCNC(C)C(=O)c1cccc(Cl)c1 (stereo not drawn) | Active | inactive |  | inactive | Active | 5920 | inactive | inactive | inactive |  | > 10000 |  | 
